We go through 5 compounds from ChEMBL document CHEMBL1135427, “Osteoadsorptive bisphosphonate derivatives of fluoroquinolone antibacterials” (2002).

In brackets after ≈: the same amount, converted by molar mass.

One assay has as its system Salmonella typhi. As to the kind of experiment: Antibacterial activity determined as minimal inhibitory concentration (MIC) against Salmonella typhi OKI 10084. The assay is classed as functional, Salmonella enterica subsp. enterica serovar Typhi. The settings on record: Salmonella enterica. In a few lines:
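Agar dilution against a laboratory strain. Compounds were dissolved in 0.2% NaHCO3, or in DMSO if insoluble, and mixed into molten agar at 50 °C. Bacterial suspension was streaked onto the solidified agar. Plates were incubated 48 h at 37 °C. MIC was taken as the lowest concentration inhibiting bacterial growth.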

Assay [1] relates to Helicobacter pylori. Description: Antibacterial activity determined as minimal inhibitory concentration (MIC) against Helicobacter pylori HIH 27606. The assay is classed as functional. In a few lines: (§1)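 Agar dilution. Compounds were dissolved in 0.2% NaHCO3, or in DMSO if insoluble, and mixed into molten agar at 50 °C. After the agar set, bacterial suspension was streaked onto the surface. MIC was read after 48 h of incubation at 37 °C.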

A short description of assay [2]: Antibacterial activity determined as minimal inhibitory concentration (MIC) against […] OKI 60002. It is filed as functional. The essentials:
as §1

Another assay concerns Pseudomonas aeruginosa. As to the kind of experiment: Antibacterial activity determined as minimal inhibitory concentration (MIC) against Pseudomonas aeruginosa ATCC 27853. It is filed as functional. In a few lines:
as §1

Assay [3] deals with Helicobacter pylori. Description: Antibacterial activity determined as minimal inhibitory concentration (MIC) against Helicobacter pylori HIH 27604. It is filed as functional. The essentials: as §1
Assay [4] relates to Staphylococcus aureus. Description: Antibacterial activity determined as minimal inhibitory concentration (MIC) against Staphylococcus aureus ATCC 25923. It is filed as functional. In a few lines:
as §1

The next assay concerns Enterococcus faecalis. Description: Antibacterial activity determined as minimal inhibitory concentration (MIC) against Streptococcus faecalis OKI 80171. The assay is classed as functional. The essentials: as §1
Assay [5] relates to Staphylococcus epidermidis. As to the kind of experiment: Antibacterial activity determined as minimal inhibitory concentration (MIC) against Staphylococcus epidermidis ATCC 110001. The assay is classed as functional. The essentials:
as §1

For a further assay, the system named is Escherichia coli. As to the kind of experiment: Antibacterial activity determined as minimal inhibitory concentration (MIC) against Escherichia coli OKI 35034. The assay is classed as functional. The essentials: as §1
Assay [6] has as its system Staphylococcus aureus. Description: Antibacterial activity determined as minimal inhibitory concentration (MIC) against Staphylococcus aureus ATCC 12598. It is filed as functional. In a few lines: as §1
Assay [7] relates to Staphylococcus aureus. Description: Antibacterial activity determined as minimal inhibitory concentration (MIC) against Methicillin resistant Staphylococcus aureus. The assay is classed as functional.
Assay [8] relates to Staphylococcus aureus. Description: Antibacterial activity determined as minimal inhibitory concentration (MIC90) against Methicillin sensitive Staphylococcus aureus. It is filed as functional. In a few lines: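 Broth microdilution on clinical isolates. Compounds were serially diluted from 256 to 0.5 μg/mL. Log-phase bacteria were added (A540 = 0.15 × 10^7 cfu/mL) and incubated 18 h at 37 °C, then growth was inspected macroscopically. MIC was the lowest concentration inhibiting growth. MIC90 was calculated across multiple isolates from median MIC ±1 SD using the z statistic.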

Assay [9] concerns Aggregatibacter actinomycetemcomitans. Description: Antibacterial activity determined as minimal inhibitory concentration (MIC) against Actinobacillus actinomycetecommitans ATCC 29527. The assay is classed as functional. The essentials: as §1
For assay [10], the system named is Staphylococcus aureus. As to the kind of experiment: Antibacterial activity determined as minimal inhibitory concentration (MIC) against Staphylococcus aureus ATCC 12598; value ranges from 8-16. The assay is classed as functional. In a few lines: as §1
Assay [11] deals with Aggregatibacter actinomycetemcomitans. Description: Antibacterial activity determined as minimal inhibitory concentration (MIC) against Actinobacillus actinomycetecommitans ATCC 29527; value ranges from 1-2. The assay is classed as functional. In a few lines:
as §1

Assay [12] concerns Staphylococcus aureus. As to the kind of experiment: Antibacterial activity determined as minimal inhibitory concentration (MIC) against Staphylococcus aureus ATCC 25923; value ranges from 8-16. It is filed as functional. The essentials: as §1

Turning to `CCOP(=O)(OCC)C(N1CCN(c2cc3c(cc2F)c(=O)c(C(=O)O)cn3C2CC2)CC1)P(=O)(OCC)OCC`, the MIC against Salmonella typhi is 0.78 µg/mL (≈ 1.26 µM); against Helicobacter pylori [1] it was 25 µg/mL (≈ 40.5 µM); in [2] it was 25 µg/mL (≈ 40.5 µM); against Pseudomonas aeruginosa it was greater than 100 µg/mL; against Helicobacter pylori [3], 25 µg/mL (≈ 40.5 µM); with Staphylococcus aureus [4], 12.5 µg/mL (≈ 20.2 µM). The MIC with Enterococcus faecalis came out at 50 µg/mL (≈ 81 µM); in assay [5], 6.25 µg/mL (≈ 10.1 µM); with Escherichia coli, 0.78 µg/mL (≈ 1.26 µM).
For orientation: MIC90 means the lowest concentration that inhibits either 90% of growth or 90% of the strains tested, depending on the study. Read a low MIC90 as greater potency. With `CCOP(=O)(OCC)C(CN1CCN(c2cc3c(cc2F)c(=O)c(C(=O)O)cn3C2CC2)CC1)P(=O)(OCC)OCC`, the MIC is less than 0.39 µg/mL against Salmonella typhi; 1 µg/mL (≈ 1.58 µM) against Staphylococcus aureus [6]; greater than 8 µg/mL in the assay with Staphylococcus aureus [7]; less than 0.39 µg/mL against Helicobacter pylori [1]; less than 0.39 µg/mL in [2]; 3.12 µg/mL (≈ 4.94 µM) in the assay on Pseudomonas aeruginosa. In addition, the MIC with Helicobacter pylori [3] is 0.78 µg/mL (≈ 1.24 µM); in [9], less than 0.25 µg/mL; against Staphylococcus aureus [4], 3.12 µg/mL (≈ 4.94 µM); against Enterococcus faecalis, 3.12 µg/mL (≈ 4.94 µM); in [5] it was 0.78 µg/mL (≈ 1.24 µM); in the assay on Escherichia coli, less than 0.39 µg/mL. In addition, the MIC90 against Staphylococcus aureus [8] worked out at 3.91 µg/mL (≈ 6.19 µM).
As for `O=C(O)c1cn(C2CC2)c2cc(N3CCN(CC(P(=O)(O)O)P(=O)(O)O)CC3)c(F)cc2c1=O`, the MIC in the assay with Salmonella typhi was 0.78 µg/mL (≈ 1.5 µM); with Staphylococcus aureus [7] it was greater than 8 µg/mL; against Helicobacter pylori [1], 0.78 µg/mL (≈ 1.5 µM); in the assay with Staphylococcus aureus [10], 16 µg/mL (≈ 30.8 µM); in assay [11] it was 2 µg/mL (≈ 3.85 µM); in [2], less than 0.39 µg/mL. For the same compound, the MIC is 25 µg/mL (≈ 48.1 µM) against Pseudomonas aeruginosa; 3.12 µg/mL (≈ 6.01 µM) in the assay on Helicobacter pylori [3]; 16 µg/mL (≈ 30.8 µM) against Staphylococcus aureus [12]; 50 µg/mL (≈ 96.3 µM) in the assay with Enterococcus faecalis; 25 µg/mL (≈ 48.1 µM) in assay [5]; 0.78 µg/mL (≈ 1.5 µM) in the assay with Escherichia coli. The compound further had an MIC90 in the assay on Staphylococcus aureus [8] of 51.3 µg/mL (≈ 98.8 µM).
`O=C(O)c1cn(C2CC2)c2cc(N3CCN(C(P(=O)(O)O)P(=O)(O)O)CC3)c(F)cc2c1=O`: the MIC against Salmonella typhi worked out at 0.78 µg/mL (≈ 1.54 µM); against Helicobacter pylori [1], 12.5 µg/mL (≈ 24.7 µM); in assay [2], 6.25 µg/mL (≈ 12.4 µM); with Pseudomonas aeruginosa, 25 µg/mL (≈ 49.5 µM); against Helicobacter pylori [3] it was 12.5 µg/mL (≈ 24.7 µM); against Staphylococcus aureus [4], 50 µg/mL (≈ 98.9 µM). Further, the MIC is 100 µg/mL (≈ 198 µM) with Enterococcus faecalis, 25 µg/mL (≈ 49.5 µM) in assay [5] and less than 0.39 µg/mL with Escherichia coli.
For `O=C(O)c1cn(C2CC2)c2cc(N3CCNCC3)c(F)cc2c1=O` [CIPROFLOXACIN], the MIC in the assay with Salmonella typhi was less than 0.39 µg/mL; in the assay with Staphylococcus aureus [6] it was 2 µg/mL (≈ 6.04 µM); in the assay with Staphylococcus aureus [7] it was greater than 8 µg/mL; with Helicobacter pylori [1] it was less than 0.39 µg/mL; in assay [2] it was less than 0.39 µg/mL; in the assay on Pseudomonas aeruginosa, 3.12 µg/mL (≈ 9.42 µM). Besides, the MIC in the assay with Helicobacter pylori [3] is 0.78 µg/mL (≈ 2.35 µM); in assay [9], 0.25 µg/mL (≈ 0.754 µM); against Staphylococcus aureus [4], 1.56 µg/mL (≈ 4.71 µM); with Enterococcus faecalis it was 3.12 µg/mL (≈ 9.42 µM); in assay [5] it was 0.78 µg/mL (≈ 2.35 µM); against Escherichia coli it was less than 0.39 µg/mL. The same compound registered an MIC90 with Staphylococcus aureus [8] of 1.65 µg/mL (≈ 4.98 µM).
